# Screening data (PubChem)
# UPR CHOP act: apoptotic UPR (CHOP) activation; CHO-CHOP luciferase reporter, luminescence; percent of tunicamycin response over DMSO baseline; activation, % at 10 µM; 0.34% of 330,000 active; AID 449763;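 active = at 10 µM dose, activation of 40% or more, normalized to positive control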;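 note: 100% = tunicamycin at 10 µg/mL and 0% = DMSO alone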
#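 Material: CHO-CHOP cells, stable luciferase reporter of PERK-eIF2a-CHOP signalling; quantity: 500 reporter cells seeded per well; buffer or medium: F12 medium containing 10% fetal bovine serum; compound: one dose, 10 µM in 0.5% DMSO; incubation: 6 h compound treatment, 37 °C; measured by: Steady-Glo luciferase luminescence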
# ABHD5 PLIN5 PPI: blocks binding of human ABHD5 to perilipin-5. 0.78% of 360,000 active. inhibition, % at 4 µM. Split G. princeps luciferase complementation, luminescence, 4 h. Q00G26+Q8WTS1;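 active = inhibition above the mean inhibition across every tested compound plus 3 SD, cut at about 22% in these data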;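 note: 0% = DMSO only wells and the 100% control is not disclosed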
# UPR XBP1 act: adaptive UPR (XBP1) activation; AID 463104; activation, % at 20 µM; 0.33% of 330,000 active; CHO-XBP1 luciferase reporter, IRE1-XBP1 UPR activation, luminescence; percent of tunicamycin response, DMSO as zero;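 active = versus positive control, 20 µM dose yields 30% or more activation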;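 note: 100% = tunicamycin at 10 µg/mL and 0% = DMSO only wells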
#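 Material: IRE1-XBP1 luciferase reporter CHO line / Quantity: one thousand reporter cells per well / Buffer or medium: F12 with 10% serum / Compound: 20 µM single concentration, DMSO 1% / Times: 6 h treatment, 37 °C / Detection: Steady-Glo luciferase glow luminescence, 10 min after reagent addition / Benchmarks: tunicamycin high, DMSO low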
# Granule exo inh: lytic granule exocytosis inhibition; inhibition, % at 10 µM; TALL-104 LAMP-1 surface exposure, flow cytometry; cells stimulated with thapsigargin and PMA; 0.66% of 360,000 active;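 active = inhibition above about 55%, limit read from the data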
# Mdm2-MdmX inh: human Mdm2/MdmX binding inhibition | O15151+Q00987 | SaOS-2 split-luciferase Mdm2/MdmX complementation, luminescence | 3% of 330,000 active | AID 485346 | inhibition, % at 8 µM;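 active = inhibition of at least 50% at 8 µM in the primary screen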
# Target sequence (O15151 whole entry, looked up): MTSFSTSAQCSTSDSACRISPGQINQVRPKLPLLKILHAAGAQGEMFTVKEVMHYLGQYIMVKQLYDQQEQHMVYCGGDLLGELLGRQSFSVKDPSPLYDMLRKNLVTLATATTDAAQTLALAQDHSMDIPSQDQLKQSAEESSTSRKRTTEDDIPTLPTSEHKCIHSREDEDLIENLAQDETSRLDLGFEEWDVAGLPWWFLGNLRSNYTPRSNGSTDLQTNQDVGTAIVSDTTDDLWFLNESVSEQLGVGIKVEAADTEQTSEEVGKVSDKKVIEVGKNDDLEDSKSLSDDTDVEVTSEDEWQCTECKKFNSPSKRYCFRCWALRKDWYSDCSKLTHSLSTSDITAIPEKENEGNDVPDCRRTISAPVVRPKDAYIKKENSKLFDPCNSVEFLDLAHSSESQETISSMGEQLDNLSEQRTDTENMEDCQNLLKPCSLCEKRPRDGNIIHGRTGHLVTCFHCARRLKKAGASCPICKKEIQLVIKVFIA
# Target sequence (Q00987 whole entry, looked up): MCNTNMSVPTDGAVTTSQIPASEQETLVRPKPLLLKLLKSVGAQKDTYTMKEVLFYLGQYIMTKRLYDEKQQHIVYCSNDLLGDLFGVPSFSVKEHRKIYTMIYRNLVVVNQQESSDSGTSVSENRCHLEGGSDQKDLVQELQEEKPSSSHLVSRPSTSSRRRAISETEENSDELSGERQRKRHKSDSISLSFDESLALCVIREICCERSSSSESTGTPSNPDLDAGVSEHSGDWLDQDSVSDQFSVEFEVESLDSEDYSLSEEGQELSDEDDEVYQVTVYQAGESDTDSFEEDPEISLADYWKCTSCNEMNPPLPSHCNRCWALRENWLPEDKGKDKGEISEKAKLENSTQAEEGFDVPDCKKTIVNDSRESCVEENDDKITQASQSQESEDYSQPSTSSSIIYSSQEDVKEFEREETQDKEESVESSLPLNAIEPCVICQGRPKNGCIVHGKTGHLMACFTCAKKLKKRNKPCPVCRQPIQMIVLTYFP
# Mdm2-MdmX conf: confirmation of human Mdm2/MdmX interaction inhibitors; 55% of 10,000 active; AID 489028; Mdm2-MdmX binding, luminescent assay; inhibition, % at 8 µM; shares compounds with Mdm2-MdmX inh; in the data active = inhibition above about 40%
# FLuc counter: full-length luciferase inhibition in Mdm2/MdmX counter-screen | 77% of 6,200 active | AID 504607 | SaOS-2 full-length luciferase counterscreen, luminescence | shares compounds with Mdm2-MdmX inh | inhibition, % at 8 µM;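 active = mean inhibition at 8 µM reaching about 37%, which flags the compound as non-specific, limit read from the data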;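 note: p53-null SaOS-2 cells with luciferase driven by a doxycycline-inducible promoter; compound on cells about two nights before reading with doxycycline added after day one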
# * = called active by the depositor; · = not tested or not shown. A selection: hits, their analogues and other compounds. The true share with any hit is near 4%.
SMILES,UPR CHOP act,ABHD5 PLIN5 PPI,UPR XBP1 act,Granule exo inh,Mdm2-MdmX inh,Mdm2-MdmX conf,others
Cc1coc(NC(=O)CSc2nc(-c3ccncc3)cc(C(F)(F)F)c2C#N)n1,4,-2,4,-3,52*,9,
Cc1ccc(O)c(/C=N/NC(=O)Cc2ccc(Cl)cc2)c1,0,4,0,1,64*,51*,FLuc counter=34
N#CCc1ccc(NC(=O)c2ccc(CN3CCc4ccccc4C3)cc2)cc1,3,0,-8,5,22,·,
COc1ccc(CCNC(=O)c2ccc3c(c2)N(Cc2ccccc2)CCS3)cc1OC,1,1,-7,5,60*,16,
COc1ccc(N(C(=O)C(C)C)S(=O)(=O)c2cccs2)cc1,1,2,-2,-4,20,·,
O=C(Nc1ncc(Cc2ccc(SC(F)F)cc2)s1)c1ccc(OC(F)F)cc1,3,-6,14,1,62*,64*,FLuc counter=96*
CSc1cccc(N=C2C(=O)Nc3ccccc32)c1,1,-3,-3,-19,-3,·,
Cn1nc(C(F)(F)F)c(/C=N/OC(=O)c2ccc(Cl)cc2)c1Cl,1,2,1,1,12,·,
Nc1[nH]ncc1S(=O)(=O)c1ccccc1,-1,-4,0,3,16,·,
CC(=O)Nc1ccc(S(=O)(=O)NCCC(=O)OCC(=O)c2cc(C)ccc2C)cc1,1,3,2,-2,12,·,
CCCCC(=O)NC(c1cccs1)c1cc(Cl)c2cccnc2c1O (centres undefined),-2,8,0,0,85*,75*,FLuc counter=28
O=C1CC(=Nc2ccccc2)NN1c1ccccc1,5,3,4,0,58*,1,
C=CCNc1nc2c(c(=O)[nH]c(=O)n2C)n1CC(O)COc1ccc2ccccc2c1 (centres undefined),2,15,-4,3,59*,20,
CC(C)(C)C(C(Oc1ccc(Cl)cc1)n1cncn1)n1nnnc1C(c1cccc(Cl)c1)N1CCCCC1 (centres undefined),0,·,8,·,57*,31,
COc1cccc(NC(=O)CSc2nc3c(sc4ccccc43)c(=O)n2CCN(C)C)c1,0,13,0,55,-12,·,
CCCCn1c2c(c(=N)c3ccccc31)CCC2,1,4,0,-5,27,·,
O=C1Nc2cc(C(=O)NCCCN3CCOCC3)ccc2S/C1=C/c1cccc(Cl)c1,5,6,-4,49,73*,2,
CCCCCC(=O)Nc1cccc(C2=NOC3(C2)C[C@@H](C(N)=O)N(C(=O)CC(c2ccccc2)c2ccccc2)C3)c1 (some centres undefined),3,-4,-2,-1,53*,48*,FLuc counter=65*
CCOc1cc(-c2nc(-c3ccccc3)c(-c3cc([N+](=O)[O-])ccc3C)[nH]2)ccc1O,3,-5,-2,2,57*,13,
COc1cc(S(=O)(=O)N2CCC(c3nc4ccccc4s3)CC2)ccc1S(=O)(=O)NC1CCCC1,-1,-5,-2,3,-5,·,
O=[N+]([O-])c1c(Nc2ccc(O)cc2)cc(N2CCOCC2)c2nonc12,0,0,3,5,51*,18,
Cc1ccc2c(c1)c1c(n2CC(O)Cn2c(C)nc3ccccc32)C(=O)CCC1 (centres undefined),2,16,0,-1,16,·,
Cc1ccc(NC(=O)NCC2CCN(Cc3cccc(Cl)c3)CC2)cc1Cl,2,12,-3,44,31,·,
CCOc1ccc2c(c1)s/c(=N\S(=O)(=O)c1ccc(OC)cc1)n2C(F)F,0,1,-2,2,10,·,
Cc1onc(-c2ccccc2Cl)c1-c1nc(-c2ccccn2)no1,-2,2,0,2,19,·,
SMILES,UPR CHOP act,ABHD5 PLIN5 PPI,UPR XBP1 act,Granule exo inh,Mdm2-MdmX inh,Mdm2-MdmX conf,others
CCOc1ccccc1C1C2=C(COC2=O)Nc2cc3c(cc21)OCO3 (centres undefined),2,-1,15,7,69*,57*,FLuc counter=65*
O=C(NNC(=O)C12CC3CC(CC(C3)C1)C2)c1ccccc1F,2,0,0,-4,-40,·,
COC(=O)c1cc2sccc2n1Cc1nc(-c2ccc(Cl)cc2)oc1C,-2,2,-3,1,51*,15,
CC(C)C(NS(=O)(=O)c1ccccc1)C(=O)NC1CCCC1 (centres undefined),-2,2,-2,-4,25,·,
O=C(N/N=C/c1c[nH]c2ccccc12)c1cc(-c2ccc3ccccc3c2)n[nH]1,2,3,10,11,54*,52*,FLuc counter=87*
O=C(N/N=C\c1cc(Br)ccc1O)c1ccc(S(=O)(=O)N2CCCCC2)cc1,-2,-6,3,-3,70*,75*,FLuc counter=21
CCOc1cc(/C=N/N=C2/NC(=O)C(CC(=O)O)S2)ccc1OCc1ccccc1Cl (centres undefined),-2,-5,2,6,11,·,
O=C(Cn1cnc2sc(-c3ccccc3)cc2c1=O)NCc1ccccc1,0,3,-2,14,77*,56*,FLuc counter=56*
Clc1nc(-c2cccnc2)nc2scc(-c3ccccc3)c12,5,7,17,33,18,·,
CCn1c2ccccc2c2nnc(SCC(=O)Nc3c(C)n(C)n(-c4ccccc4)c3=O)nc21,2,-2,-1,1,19,·,
Cc1[nH]c(=O)[nH]c(=O)c1CSc1nnc([C@@H](NC(=O)OC(C)(C)C)C(C)C)o1,-3,1,-1,0,84*,3,
O=C(O)CCC(=O)OCCCc1cc2ccccc2c(=O)o1,0,-1,-2,-9,-18,·,
Cc1ccnc(OC(C(=O)O)C(OCc2ccccc2)(c2ccccc2)c2ccc(C(F)(F)F)cc2)n1 (centres undefined),2,-12,-1,12,20,·,
COc1ccc(C(C#N)c2ccc(Cl)nn2)cc1 (centres undefined),0,-1,2,-2,5,·,
COc1cc(-c2nnc(SCC(=O)N(Cc3ccccc3)C(C)(C)C)o2)cc(OC)c1OC,-1,8,-1,-2,51*,42*,FLuc counter=91*
Cc1cccc(C(=O)O/N=C(\N)c2ccc(Cl)cc2)c1,8,-3,0,11,51*,-13,
O=c1c2ccccc2nc(COc2ccccc2)n1/N=C/c1ccc(O)cc1O,2,-1,-3,2,66*,58*,FLuc counter=31
O=C(Nc1ccc(Oc2ccccc2)nc1)C1CCCCN1Cc1ccco1 (centres undefined),2,15,-1,21,65*,76*,FLuc counter=68*
CCc1nc(SCC(=O)N2CC(=O)Nc3ccccc32)c2c(C)c(C)sc2n1,-2,-6,-3,7,39,·,
CCOC(=O)c1c(C)[nH]c(C)c1C(=O)CSc1nc2ccccc2n1CC,-2,-7,-1,-1,7,·,
COc1cccc(CNc2ncc(C(=O)Nc3cc(OC)c(OC)c(OC)c3)c(C)n2)c1,0,-1,0,-11,55*,57*,FLuc counter=48*
